The text below walks through data of ChEMBL document CHEMBL1255466, “Nucleotide selectivity of antibiotic kinases” (Antimicrob Agents Chemother, 2010).

Experiment [1] is described as follows: Ratio of Kcat to Km for macrolide 2'-phosphotransferase 1 by PK/LDH-coupled assay. In outline:
(§1)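 Macrolide substrate was varied in the PK/LDH-coupled system (HEPES pH 7.5, KCl, MgCl2, NADH, PEP), with fixed 0.2 mM GTP as donor. Antibiotic was preincubated with enzyme 5 min at 37°C, the reaction was started with nucleotide, and NADH oxidation was read at 340 nm for 5 min. Initial rates were fitted to Michaelis-Menten, or to a substrate-inhibition equation where it applied.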

Experiment [2] can be described thus: Activity at macrolide 2'-phosphotransferase 1 by PK/LDH-coupled assay. The method in brief: as §1
Experiment [3] is described as follows: Inhibition of APH(3')-3a by PK/LDH-coupled assay. In outline: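 N-terminally His6-tagged kinase, purified on Ni-NTA. Antibiotic at saturating level, preincubated 5 min at 37°C. Started with ATP or GTP held at Km. AMPPNP or GMPPNP added as 2-fold dilutions. NADH oxidation read at 340 nm over 5 min. IC50 fitted, then converted to Ki.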
A short description of experiment [4]: Inhibition of macrolide 2'-phosphotransferase 1 by PK/LDH-coupled assay.
A short description of experiment [5]: Ratio of Kcat to Km for macrolide 2'-phosphotransferase 1 by PK/LDH-coupled assay in presence of GTP. In outline: (§2)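 His6-tagged kinase purified by Ni-NTA. […] Nucleotide (ATP or GTP) was varied to start; A340 followed 5 min. Linear initial rates were fitted by nonlinear least squares.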
Experiment [6] is described as follows: Activity at macrolide 2'-phosphotransferase 1 by PK/LDH-coupled assay in presence of ATP. The method in brief: as §2
Experiment [7] can be described thus: Ratio of Kcat to Km for macrolide 2'-phosphotransferase 1 by PK/LDH-coupled assay in presence of ATP. In outline:
as §2

A short description of experiment [8]: Activity at macrolide 2'-phosphotransferase 1 by PK/LDH-coupled assay in presence of GTP. In outline: as §2
Experiment [9] is described as follows: Activity at APH(3')-3a by PK/LDH-coupled assay in presence of ATP. In outline: as §2
A short description of experiment [10]: Ratio of Kcat to Km for APH(3')-3a by PK/LDH-coupled assay in presence of ATP. The method in brief: as §2

By Km is commonly meant the substrate concentration at which the rate is half of its maximum. What is called kcat is the maximal rate divided by the concentration of active sites. With SPIRAMYCIN, the kcat/Km in [1] amounted to 4.19 ×10² /s/M. Further, in experiment [2], the Km turned out to be 478 µM and the kcat came out at 0.2 s⁻¹.
For orientation: Ki means a measure of affinity in units of concentration, obtained from inhibition or displacement. Turning to `Nc1nc2c(ncn2[C@@H]2O[C@H](COP(=O)(O)OP(=O)(O)NP(=O)(O)O)[C@@H](O)[C@H]2O)c(=O)[nH]1` [PHOSPHOAMINOPHOSPHONIC ACID GUANYLATE ESTER], in experiment [3], the Ki entry is “Not Active”.
For the compound `Nc1ncnc2c1ncn2[C@@H]1O[C@H](COP(=O)(O)OP(=O)(O)NP(=O)(O)O)[C@@H](O)[C@H]1O`, the inhibitory constant (Ki) in experiment [3] (read-out: Ki) was 14.2 µM; in [4], “Not Active”.
For `CC[C@H]1OC(=O)C[C@@H](O)[C@H](C)[C@@H](O[C@@H]2O[C@H](C)[C@@H](O[C@H]3C[C@@](C)(O)[C@@H](O)[C@H](C)O3)[C@H](N(C)C)[C@H]2O)[C@@H](CC=O)C[C@@H](C)C(=O)/C=C/C(C)=C/[C@@H]1CO[C@@H]1O[C@H](C)[C@@H](O)[C@@H](OC)[C@H]1OC`, the kcat/Km in experiment [1] amounted to 1.33 ×10³ /s/M. In addition, in experiment [2], the Km is 131 µM and the kcat was 0.174 s⁻¹.
Taken in the same sequence, the figures for `CC[C@H]1OC(=O)[C@H](C)[C@@H](O[C@H]2C[C@@](C)(OC)[C@@H](O)[C@H](C)O2)[C@H](C)[C@@H](O[C@@H]2O[C@H](C)C[C@H](N(C)C)[C@H]2O)[C@](C)(O)C[C@@H](C)CN(C)[C@H](C)[C@@H](O)[C@]1(C)O` were 1.05 ×10⁴ /s/M, 27.7 µM and 0.292 s⁻¹.
In the case of `CC[C@H]1OC(=O)[C@H](C)[C@@H](O[C@H]2C[C@@](C)(OC)[C@@H](O)[C@H](C)O2)[C@H](C)[C@@H](O[C@@H]2O[C@H](C)C[C@H](N(C)C)[C@H]2O)[C@](C)(O)C[C@@H](C)C(=O)[C@H](C)[C@@H](O)[C@]1(C)O`, the kcat/Km in experiment [5] came to 1.07 ×10⁴ /s/M; in experiment [1] it was 7.52 ×10³ /s/M; in [7] it was 1.16 ×10¹ /s/M. The Km in experiment [6] was 1890 µM; in [2] it was 37.2 µM; in experiment [8], 59.2 µM. Moreover, the kcat was found to be 0.022 s⁻¹ in experiment [6], 0.279 s⁻¹ in [2] and 0.634 s⁻¹ in experiment [8].
Take `NC[C@@H]1O[C@H](O[C@H]2[C@@H](O)[C@H](O[C@@H]3[C@@H](O)[C@H](N)C[C@H](N)[C@H]3O[C@H]3O[C@H](CN)[C@@H](O)[C@H](O)[C@H]3N)O[C@@H]2CO)[C@H](N)[C@@H](O)[C@@H]1O`: in [9], the Km stood at 10.6 µM and the kcat was found to be 1.59 s⁻¹. Moreover, the kcat/Km in [10] was found to be 1.5 ×10⁵ /s/M.
`CC[C@H]1OC(=O)[C@H](C)C(=O)[C@H](C)[C@@H](O[C@@H]2O[C@H](C)C[C@H](N(C)C)[C@H]2O)[C@](C)(OC)C[C@@H](C)C(=O)[C@H](C)[C@H]2N(CCCCn3cnc(-c4cccnc4)c3)C(=O)O[C@]12C`: the kcat/Km in [1] came to 2.07 ×10⁴ /s/M. Besides, in experiment [2], the Km was determined as 7.4 µM and the kcat is 0.152 s⁻¹. The compound further yielded a Ki in [4] of 622 µM.
`CC[C@H]1OC(=O)[C@H](C)[C@@H](O[C@H]2C[C@@](C)(OC)[C@@H](O)[C@H](C)O2)[C@H](C)[C@@H](O[C@@H]2O[C@H](C)C[C@H](N(C)C)[C@H]2O)[C@](C)(OC)C[C@@H](C)C(=O)[C@H](C)[C@@H](O)[C@]1(C)O`: in experiment [1], the kcat/Km was 6.77 ×10³ /s/M. In experiment [2], the Km worked out at 45.9 µM and the kcat was determined as 0.311 s⁻¹.
